Test results published in article PMC7261373 (Journal of medicinal chemistry, 2019).

Assays:
ERα [1] = molecular target: T1, ERα (Homo sapiens, UniProt P03372); assay: ER in-cell western; assay type: cell-based; conditions: MCF7:WS8, 24 h treatment
T1 sequence (P03372 1-595): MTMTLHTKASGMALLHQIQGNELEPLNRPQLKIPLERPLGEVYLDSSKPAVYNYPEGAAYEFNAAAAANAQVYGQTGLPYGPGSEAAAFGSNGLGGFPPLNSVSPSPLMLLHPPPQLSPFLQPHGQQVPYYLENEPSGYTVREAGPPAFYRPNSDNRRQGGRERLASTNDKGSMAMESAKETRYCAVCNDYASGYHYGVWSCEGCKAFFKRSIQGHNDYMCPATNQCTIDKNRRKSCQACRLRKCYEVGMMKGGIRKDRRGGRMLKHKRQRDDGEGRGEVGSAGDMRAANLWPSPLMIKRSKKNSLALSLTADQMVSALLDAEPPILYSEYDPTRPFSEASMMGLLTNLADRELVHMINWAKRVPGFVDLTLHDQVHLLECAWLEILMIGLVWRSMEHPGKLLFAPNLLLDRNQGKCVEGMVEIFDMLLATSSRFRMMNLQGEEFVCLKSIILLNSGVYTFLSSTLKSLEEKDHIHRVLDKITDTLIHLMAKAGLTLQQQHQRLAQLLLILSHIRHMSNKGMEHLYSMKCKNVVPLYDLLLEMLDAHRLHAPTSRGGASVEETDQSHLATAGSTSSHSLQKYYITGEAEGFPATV
Outline: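 MCF7:WS8 cells were stripped for 2 days (phenol red-free medium, stripped FBS), plated at 2.5 × 10^4 cells/well, grown 48 h, then treated 24 h. They were fixed and stained with anti-ERα (H10) by the in-cell western protocol. The IRDye 800CW signal was normalized to CellTag 700 stain.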

MCF7:5C cells = assay: DNA content assay, 2D growth inhibition of MCF7:5C cells; assay type: cell-based; conditions: for growth inhibition, result in words: 2D culture
Outline: (§1)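 Cells were seeded at 5000/well in 96-well plates and treated with 0.01% (v/v) DMSO vehicle or serially diluted test compound. MCF7:WS8 cells were estrogen-stripped for 2 days beforehand (phenol red-free RPMI-1640, stripped FBS) and read on day 5. MCF7:5C cells, kept in phenol red-free RPMI-1640 with charcoal:dextran-stripped FBS, were read on day 7. Lysis was at −80 °C overnight, then Hoechst 33258 fluorescence was measured in TNE buffer. Data were normalized to vehicle and no cells, from ≥3 biological and analytical replicates.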

[2] = Preliminary PK screen, plasma and brain concentrations by LC-MS/MS; assay type: in vivo, C57BL/6 mice; conditions: for concentration in the brain: 0.5 and 2 h, 100 mg/kg oral
MCF7:TAM1 spheroids = assay: Spheroid growth assay; assay type: cell-based; conditions: 10 nM, 14 days, ATP content
Outline: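 MCF7:TAM1 cells, maintained in phenol red-free stripped RPMI-1640 containing 1 μM of the selecting antiestrogen, were plated at 1000–1500 cells/well in ultra-low-attachment round-bottom plates. Spheroids grew untreated for 1–3 days. Half the medium was then replaced with 2× treatment medium, and 1× treatment was repeated every 2–3 days over 14 days; vehicle was 0.01% DMSO. Viability was read by CellTiter-Glo 3D luminescence, normalized to vehicle (1.0) and background (0.0). Three biological and analytical replicates were run, analysed by one-way ANOVA versus vehicle.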

ERE-luciferase = assay type: cell-based; conditions: MCF7:WS8, in competition with 1 nM E2
Outline: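 MCF7:WS8 cells were grown 3 days in phenol red-free RPMI-1640 with stripped FBS, plated at 1 × 10^5 cells/well, and held 24 h. They were then co-transfected for 6 h (Lipofectamine 2000, Opti-MEM) with pERE-luciferase (three Xenopus vitellogenin A2 EREs driving firefly luciferase) and pRL-TK Renilla. Cells were treated with test compound plus 1 nM E2 for 18 h before dual-luciferase readout.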

MCF7:WS8 cells = assay: DNA content assay, 2D growth inhibition of MCF7:WS8 cells; assay type: cell-based; conditions: for growth inhibition, result in words: MCF7:WS8, 2D culture
Outline: as §1

[3] = tested on: T47D:WT, T47D:TYS (Y537S) and T47D:TDG (D538G) cells; assay: Spheroid growth assay; assay type: cell-based; conditions: 10 nM, 11 days treatment
ERα [4] = molecular target: T1, ERα; assay: ER western assay with proteasomal inhibitor MG-132 in MCF7:WS8 cells; assay type: cell-based; conditions: MCF7:WS8, 10 nM, MG-132 1 μM, western blot
Full PK analysis of 37d = assay type: in vivo, CD-1 mice; conditions: CD-1, mouse, plasma, po, 50 mg/kg
Outline: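 Test compound was given orally at 50 mg/kg as a solution in water and 10% SBE-β-CD/PEG-400 (9:1 v/v). Plasma was sampled at 10 time points. Samples were diluted in 50% acetonitrile, with working standards serially diluted in 50% acetonitrile in water, and quantified by LC-MS/MS.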

Cc1ccccc1C(=O)c1sc2cc(O)ccc2c1Oc1ccc(OCCN2CCC2)cc1 [30a, (3-(4-(2-(Azetidin-1-yl)ethoxy)phenoxy)-6-hydroxybenzo[b]-thiophen-2-yl)(o-tolyl)methanone]
ERα degradation by ICW, result in words (ERα [1]): reduced efficacy
growth inhibition, result in words (MCF7:5C cells): significantly reduced efficacy

Cc1cc(F)cc(C)c1C(=O)c1sc2cc(O)ccc2c1Oc1ccc(OCCN2CC(CF)C2)cc1 [30f, (4-Fluoro-2,6-dimethylphenyl)(3-(4-(2-(3-(fluoromethyl)azetidin-1-yl)ethoxy)phenoxy)-6-hydroxybenzo[b]thiophen-2-yl)-methanone]
concentration in the brain [2]: 600 to 750 nM
inhibition of spheroid growth, in words (MCF7:TAM1 spheroids): greater efficacy

O=C(c1ccc(O)cc1)c1sc2cc(O)ccc2c1Oc1ccc(OCCN2CC(CF)C2)cc1 [30g, (3-(4-(2-(3-(Fluoromethyl)azetidin-1-yl)ethoxy)phenoxy)-6-hydroxybenzo[b]thiophen-2-yl)(4-hydroxyphenyl)methanone]
growth inhibition, result in words (MCF7:5C cells): lost efficacy

Cc1cc(O)ccc1C(=O)c1sc2cc(O)ccc2c1Oc1ccc(OCCN2CC(CF)C2)cc1 [30h, (3-(4-(2-(3-(Fluoromethyl)azetidin-1-yl)ethoxy)phenoxy)-6-hydroxybenzo[b]thiophen-2-yl)(4-hydroxy-2-methylphenyl)-methanone]
antagonism of ERE-luciferase induction by E2, potency in words (ERE-luciferase): lower potency
ERα degradation by ICW, result in words (ERα [1]): reduced efficacy

Cc1ccccc1C(=O)c1sc2cc(O)ccc2c1Oc1ccc(OCCN2CC[C@@H](CF)C2)cc1 [30l, (R)-(3-(4-(2-(3-(Fluoromethyl)pyrrolidin-1-yl)ethoxy)phenoxy)-6-hydroxybenzo[b]thiophen-2-yl)(o-tolyl)methanone]
growth inhibition, result in words (MCF7:5C cells): superior potency and efficacy to 2
growth inhibition, result in words (MCF7:WS8 cells): superior potency and efficacy to 2

Cc1cc(F)cc(C)c1C(=O)c1sc2cc(O)ccc2c1Oc1ccc(OCCN2CC[C@@H](CF)C2)cc1 [30m, (R)-(4-Fluoro-2,6-dimethylphenyl)(3-(4-(2-(3-(fluoromethyl)-pyrrolidin-1-yl)ethoxy)phenoxy)-6-hydroxybenzo[b]thiophen-2-yl)-methanone]
antagonism of ERE-luciferase induction by E2, potency in words (ERE-luciferase): lower potency

Cc1cc(F)cc(C)c1C(=O)c1sc2cc(O)ccc2c1Oc1ccc(OCCN2CC[C@H](CF)C2)cc1 [30n, (S)-(4-Fluoro-2,6-dimethylphenyl)(3-(4-(2-(3-(fluoromethyl)-pyrrolidin-1-yl)ethoxy)phenoxy)-6-hydroxybenzo[b]thiophen-2-yl)-methanone]
ERα degradation by ICW, result in words (ERα [1]): reduced efficacy

Cc1ccccc1C(=O)c1sc2cc(O)ccc2c1Oc1ccc(OCCN2CCCCC2)cc1 [30o, (6-Hydroxy-3-(4-(2-(piperidin-1-yl)ethoxy)phenoxy)benzo[b]-thiophen-2-yl)(o-tolyl) Methanone]
ERα degradation by ICW, result in words (ERα [1]): did not induce ER degradation
growth inhibition, result in words (MCF7:5C cells): did not inhibit growth

Cc1cc(F)cc(C)c1C(=O)c1sc2cc(O)ccc2c1Oc1ccc(OC2CN(CCCF)C2)cc1 [37d, (4-Fluoro-2,6-dimethylphenyl)(3-(4-((1-(3-fluoropropyl)azetidin-3-yl)oxy)phenoxy)-6-hydroxybenzo[b]thiophen-2-yl)methanone]
efficacy in T47D spheroids, in words [3]: equally as effective as the SERDs, fulvestrant (2) and GDC-0927 (3b), and as the SERM 1b
concentration in the brain [2]: exceeded 1 μM
proteasome dependence of ERα degradation, in words (ERα [4]): coadministration of a proteasome inhibitor blocked the actions
half-life (Full PK analysis of 37d): 4.5 h
inhibition of spheroid growth, in words (MCF7:TAM1 spheroids): greater efficacy

Cc1cc(F)cc(C)c1C(=O)c1sc2cc(O)ccc2c1Oc1ccc(OC2CN(C3CC3)C2)cc1 [37f, (3-(4-((1-Cyclopropylazetidin-3-yl)oxy)phenoxy)-6-hydroxybenzo[b]thiophen-2-yl)(4-fluoro-2,6-dimethylphenyl)-methanone]
antagonism of ERE-luciferase induction by E2, potency in words (ERE-luciferase): lower potency
ERα degradation by ICW, result in words (ERα [1]): low efficacy
growth inhibition, result in words (MCF7:5C cells): loss of efficacy
growth inhibition, result in words (MCF7:WS8 cells): potent and effective

C[C@]12CC[C@@H]3c4ccc(O)cc4C[C@@H](CCCCCCCCC[S+]([O-])CCCC(F)(F)C(F)(F)F)[C@H]3[C@@H]1CC[C@@H]2O (stereo partly drawn) [compound 2, fulvestrant, reference compound]
concentration in the brain, in words ([2]; 30 min, s.c.): below the limit of quantification
IC50 (MCF7:5C cells; 144 h, read-out: pIC50, inhibition of cell growth (converted)): 0.631 to 1.58 nM
IC50 (MCF7:WS8 cells; MCF7:WS8, 96 h, read-out: pIC50, inhibition of cell growth (converted)): 0.631 to 1.58 nM
inhibition of spheroid growth, in words (MCF7:TAM1 spheroids): greater efficacy

O=C(c1ccc(OCCN2CCCCC2)cc1)c1c(-c2ccc(O)cc2)sc2cc(O)ccc12 [compound 6, raloxifene, reference compound]
growth inhibition, result in words (MCF7:5C cells): cross-resistant
